Published values collected from several papers.
Compare with care: the assays were run in different laboratories.
Target: Myosin-IIIb (MYO3B, Homo sapiens, UniProt Q8WXR4)
Residues used in one study (Q8WXR4 1-1341): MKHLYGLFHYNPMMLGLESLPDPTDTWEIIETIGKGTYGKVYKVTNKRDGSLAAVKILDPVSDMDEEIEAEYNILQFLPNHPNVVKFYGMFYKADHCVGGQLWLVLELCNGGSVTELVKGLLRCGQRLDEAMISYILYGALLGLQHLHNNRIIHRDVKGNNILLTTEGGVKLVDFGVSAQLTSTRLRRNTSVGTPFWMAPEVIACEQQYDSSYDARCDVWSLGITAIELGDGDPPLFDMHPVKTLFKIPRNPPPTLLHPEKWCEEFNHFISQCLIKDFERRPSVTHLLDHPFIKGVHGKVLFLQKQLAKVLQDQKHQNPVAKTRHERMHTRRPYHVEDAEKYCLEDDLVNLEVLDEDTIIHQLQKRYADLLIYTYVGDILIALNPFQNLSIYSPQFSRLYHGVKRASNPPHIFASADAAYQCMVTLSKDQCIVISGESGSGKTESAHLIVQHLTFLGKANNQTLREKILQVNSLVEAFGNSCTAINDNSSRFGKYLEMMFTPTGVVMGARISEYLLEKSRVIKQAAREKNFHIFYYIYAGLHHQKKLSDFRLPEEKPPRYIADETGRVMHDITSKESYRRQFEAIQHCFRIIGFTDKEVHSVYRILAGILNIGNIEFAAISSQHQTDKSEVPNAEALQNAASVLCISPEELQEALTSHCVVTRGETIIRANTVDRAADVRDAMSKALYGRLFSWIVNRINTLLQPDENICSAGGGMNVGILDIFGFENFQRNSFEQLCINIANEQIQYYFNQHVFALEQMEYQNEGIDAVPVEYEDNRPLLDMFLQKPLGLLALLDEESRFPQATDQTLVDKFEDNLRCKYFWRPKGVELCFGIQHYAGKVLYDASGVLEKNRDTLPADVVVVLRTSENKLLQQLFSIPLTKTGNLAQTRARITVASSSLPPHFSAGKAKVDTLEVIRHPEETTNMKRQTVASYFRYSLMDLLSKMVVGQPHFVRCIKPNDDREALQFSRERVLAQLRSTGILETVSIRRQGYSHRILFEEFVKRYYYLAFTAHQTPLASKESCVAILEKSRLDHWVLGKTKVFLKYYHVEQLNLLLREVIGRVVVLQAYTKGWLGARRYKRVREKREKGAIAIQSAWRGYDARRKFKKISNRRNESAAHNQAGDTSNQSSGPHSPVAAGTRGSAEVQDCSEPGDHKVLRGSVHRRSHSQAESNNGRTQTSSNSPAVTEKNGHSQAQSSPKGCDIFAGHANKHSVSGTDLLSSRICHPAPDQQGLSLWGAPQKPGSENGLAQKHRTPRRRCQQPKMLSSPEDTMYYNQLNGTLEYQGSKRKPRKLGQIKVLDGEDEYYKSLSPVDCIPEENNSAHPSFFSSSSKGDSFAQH

| Structure (SMILES) | assay | setting | remaining binding [%] |
| --- | --- | --- | --- |
| O=C(NCCCN1CCOCC1)c1ccc(Nc2nccc(-c3cc4ccccc4s3)n2)cc1 | binding, competition with immobilised ligand | 1 µM | 100 |
| O=C(N[C@H]1CCCCC/C=C\C2C[C@@]2(C(=O)O)NC(=O)[C@@H]2C[C@@H](Oc3ccncc3)CN2C1=O)OC1CCCC1 (stereo partly drawn) | binding, competition with immobilised ligand | 1 µM | 38 |
| C=CC(=O)N1CCC(C(=O)NCC(=O)N2CCN(c3nc(-c4cnc(N)nc4C(F)F)nc(N4CCOCC4)n3)CC2)CC1 | binding, competition with immobilised ligand | 1 µM | 96 |
| O=C(c1ccc(Nc2nccc(-c3cc4ccccc4s3)n2)cc1)N1CCC(N2CCCC2)CC1 | binding, competition with immobilised ligand | 1 µM | 100 |
| C[C@@H](c1cccc(C#N)c1)n1cc(Cl)cc(C(N)=O)c1=N | binding, competition with immobilised ligand | 1 µM | 100 |
| c1cnn2ncc(-c3ccnc(N4CCC45COC5)n3)c2c1 | binding | 1 µM | 100 |
| O=C(NCCCN1CCOCC1)c1ccc(Nc2ncc(Cl)c(-c3ccc(Cl)s3)n2)cc1 | binding, competition with immobilised ligand | 1 µM | 100 |
| COc1cnc(Nc2cccc(S(N)(=O)=O)c2)nc1N1CCN(c2ccccc2)CC1 | binding, competition with immobilised ligand | 1 µM | 100 |
| O=C(Nc1c[nH]nc1C(=O)NC1CCNCC1)c1cc(F)cc(F)c1 | binding, competition with immobilised ligand | 1 µM | 100 |
| Cc1cnn2ncc(-c3ccnc(N(C)C)n3)c2c1 | binding | 1 µM | 80 |
| CNCc1ccccc1-c1csc([C@@H](C)Nc2nc(C)nc3cc(OC)c(OC)cc23)c1 | cell-free assay, competition with immobilised ligand | 1 µM | 47 |
| Nc1ncc2c(n1)-c1c([nH]c3ccc(C#CC4CC4)cc13)CCCC2 | binding, competition with immobilised ligand | 1 µM | 75 |
| CCC(=O)N[C@H]1CC[C@@H](C(=O)N(C)c2ccc(-c3nc4ccccc4o3)cc2)C1 | cell-free assay, competition with immobilised ligand | 1 µM | 98 |
| CC1CCCN1c1nccc(-c2cnn3ncccc23)n1 (stereo not drawn) | binding | 1 µM | 100 |
| CS(=O)(=O)c1cc(C2(NC(=O)c3cncc4c3cnn4-c3ccc(F)cc3)CC2)ccn1 | cell-free assay, competition with immobilised ligand | 1 µM | 100 |
| COc1ccnn2ncc(-c3ccnc(N(C)C)n3)c12 | binding | 1 µM | 100 |
| CCN1CCN(Cc2ccc(C(=O)Nc3ccc(C)c(Oc4ccc5c(c4)CC(=O)N5)c3)cc2C(F)(F)F)CC1 | binding, competition with immobilised ligand | 1 µM | 100 |
| C[C@H]1CCN(c2nccc(-c3cnn4ncccc34)n2)C1 | binding | 1 µM | 100 |
| C[C@@H]1CN(c2cc(-c3n[nH]c4ccc(OC5(C)CC5)cc34)ncn2)C[C@H](C)O1 | cell-free assay, competition with immobilised ligand | 0.1 µM | 89 |
| CN(C)c1ncc(F)c(-c2cnn3ncccc23)n1 | binding | 1 µM | 100 |
| c1cncc(-c2cccc(Nc3nccc(NC4CCCCC4)n3)c2)c1 | binding, competition with immobilised ligand | 10 µM | 100 |
